Results from ChEMBL document CHEMBL1141450, “Anthraquinones with quinone reductase-inducing activity and benzophenones from Morinda citrifolia (noni) roots” (J Nat Prod, 2007).

Assays:
[1] = Chemoprevention index, ratio of IC50 for mouse Hepa lclc7 cells to activity against mouse quinone reductase; type: functional
Procedure, shortened: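 Chemoprevention index is calculated as IC50 divided by CD. IC50 is the concentration giving 50% growth inhibition of Hepa 1c1c7 cells. CD is the concentration doubling quinone reductase activity in the same cells. Isoliquiritigenin is the positive control.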

[2] = Cytotoxicity against mouse Hepa lclc7 cells; type: cell-based
Procedure, shortened: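 Hepa 1c1c7 murine hepatoma cells (ATCC CRL-2026) were tested in the QR induction assay format. IC50 is the concentration inhibiting cell growth by 50%.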

[3] = tested on: Hepa lclc7; assay: Induction of mouse quinone reductase in mouse Hepa lclc7 cells assessed as concentration required to double enzyme activity; type: cell-based
Procedure, shortened: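 Quinone reductase induction assay in Hepa 1c1c7 murine hepatoma cells (ATCC CRL-2026), with isoliquiritigenin as the positive control. CD is the concentration needed to double QR activity.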

[4] = Cytotoxicity against mouse Hepa lclc7 cells at 20 ug/mL; type: cell-based

## O=C1c2ccccc2C(=O)c2cc(CO)c(O)cc21
[1]
  Ratio: >83
[2]
  IC50: > 78 µM
[3]
  Activity: 0.94 µM

## Cc1c(O)cc2c(c1O)C(=O)c1ccccc1C2=O [Rubiadin]
[1]
  Ratio: >9
[2]
  IC50: > 74 µM
[3]
  Activity: 8.1 µM

## O=C(/C=C/c1ccc(O)cc1)c1ccc(O)cc1O [ISOLIQUIRITIGENIN]
[1]
  Ratio: 9.2
[2]
  IC50: 39 µM
[3]
  Activity: 4.3 µM

## Cc1c(O)cc2c(c1O)C(=O)c1ccc(O)cc1C2=O
[1]
  Ratio: 85
[2]
  IC50: 47 µM
[3]
  Activity: 0.56 µM

## O=C1c2ccccc2C(=O)c2c1ccc(O)c2O [ATHRAQUINONES A]
[1]
  Ratio: 5.1
[2]
  IC50: 62 µM
[3]
  Activity: 12 µM

## COc1c(O)cc2c(c1O)C(=O)c1ccc(O)cc1C2=O
[4]
  Activity: Non-toxic
[3]
  Activity: 0.009 µM
